According to PMC8864714 (Chemical Science, 2022):
Values after ≈ are worked out from the molar mass of the structure shown. Bridge positions count the residues as written; N and C are the ends. Square brackets hold non-standard residues; d marks the D form. I, II: the chains in the order shown. * marks the point of attachment. Ac6c = NC1(C(=O)O)CCCCC1; NHNH2 = NN*

How the values were obtained:
A. baumannii ATCC 19606 = test: MIC antibacterial assay; assay type: cell-based, Acinetobacter baumannii; settings: for MIC, A. baumannii 19606: 100% MHB, 90 min, 37 °C, twice in duplicate, mean ± SD
FADDI-KP028 (MDR) = test: MIC antibacterial assay; assay type: cell-based, K. pneumoniae
Method in brief: (§1)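 Broth assay in 100% Mueller Hinton broth. Test compound was serially diluted from 250 to 4 μg ml−1 and mixed 1:1 by volume with a bacterial suspension of 2 × 10^6 cells per ml, then incubated 90 min at 37 °C. MIC was obtained by plotting maximal growth against concentration (Lambert and Pearson method). Run twice in duplicate; mean ± SD.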

E. coli ATCC 25922 = test: MIC antibacterial assay; assay type: cell-based, Escherichia coli
K. pneumoniae ATCC 13883 = test: MIC antibacterial assay; assay type: cell-based, Klebsiella pneumoniae
A. baumannii culture = test: Peptide stability in bacterial culture; assay type: in vitro ADME; settings: 90 min incubation with A. baumannii culture
[1] = tested on: FADDI-AB156 (colistin-resistant, rifampin-resistant & MDR, XDR); test: MIC antibacterial assay; assay type: cell-based, A. baumannii; settings: for MIC, FADDI-AB156: 100% MHB, 90 min, 37 °C, twice in duplicate, mean ± SD
Method in brief: as §1

A. baumannii 19606 = test: Minimum bactericidal concentration; assay type: cell-based, Acinetobacter baumannii
[2] = tested on: panel of Gram-negative pathogens; test: Antibacterial testing, statements in words; assay type: cell-based; settings: Table S2
[3] = 100% MHB, 90 min, 37 °C, twice in duplicate, mean ± SD

I: H-[Ac6c]RPDKPRPYLPRPRPPRPVRC-NHNH2 / II: H-[Ac6c]RPDKPRPYLPRPRPPRPVRC-NHNH2 (disulfide I:21-II:21) [compound 2]
MIC, A. baumannii 19606 (A. baumannii ATCC 19606): 30.8 ± 3.3 (5.9) μg ml^−1 | MIC, FADDI-KP028 (FADDI-KP028 (MDR); [3]): 111.3 ± 0.3 (21.5) μg ml^−1 | MIC, E. coli 25922 (E. coli ATCC 25922; [3]): 3.1 ± 0.1 (0.6) μg ml^−1 | MIC, K. pneumoniae 13883 (K. pneumoniae ATCC 13883; [3]): 5.1 ± 0.8 (1.0) μg ml^−1 | peptide stability in A. baumannii culture (RP-HPLC trace) (A. baumannii culture): reduced | MIC, FADDI-AB156 [1]: 59.2 ± 0.2 (11.4) μg ml^−1

Colistin
MIC, A. baumannii 19606 (A. baumannii ATCC 19606): 0.5 ± 0.04 (0.4) μg ml^−1 | Bactericidal MBC, A. baumannii 19606 (A. baumannii 19606; CFU assay, twice in duplicate, mean ± SD): 0.8 ± 0.02 (0.7) μg ml^−1 | MIC, FADDI-AB156 [1]: 12.6 ± 1.6 (10.9) μg ml^−1

CNC(C)C1CCC(N)C(OC2C(N)CC(N)C(OC3OCC(C)(O)C(NC)C3O)C2O)O1 (centres unmarked) [Gentamicin]
MIC (A. baumannii ATCC 19606; Acinetobacter baumannii, ATCC19606, 1.5 h, read-out: MIC, A. baumannii 19606): 2.7 ± 0.2 µg/mL (≈ 5.65 µM) | MBC (A. baumannii 19606; Acinetobacter baumannii, 19606, read-out: Bactericidal MBC, A. baumannii 19606): 4.6 ± 0.3 µg/mL (≈ 9.63 µM) | MIC (FADDI-KP028 (MDR); Klebsiella pneumoniae, 1.5 h, read-out: MIC, FADDI-KP028): > 250 µg/mL | MIC (E. coli ATCC 25922; Escherichia coli, ATCC25922, 1.5 h, read-out: MIC, E. coli 25922): 0.9 ± 0.1 µg/mL (≈ 1.88 µM) | MIC (K. pneumoniae ATCC 13883; Klebsiella pneumoniae, ATCC13883, 1.5 h, read-out: MIC, K. pneumoniae 13883): 0.1 ± 0.05 µg/mL (≈ 0.209 µM) | MIC ([1]; Acinetobacter baumannii, 1.5 h, read-out: MIC, FADDI-AB156): > 250 µg/mL

Fc1c(F)c(F)c(F)c(F)c1F [Hexafluorobenzene]
antibacterial activity of the linkers alone [2]: no antibacterial activity

Fc1c(F)c(F)c(-c2c(F)c(F)c(F)c(F)c2F)c(F)c1F [Decafluorobiphenyl]
antibacterial activity of the linkers alone [2]: no antibacterial activity
